ChEMBL document CHEMBL1139414, “Conformationally constrained analogues of diacylglycerol. 29. Cells sort diacylglycerol-lactone chemical zip codes to produce diverse and selective biological activities” (J Med Chem, 2008)

Target: Protein kinase C alpha type (Mus musculus, UniProt P20444)
Assay: Displacement of [3H]PDBu form mouse PKCalpha by scintillation counting
Summary of the method: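 Partially purified mouse PKCα; competition with [³H]PDBU. ID50 obtained by fitting a sigmoidal competition curve and converted to Ki = ID50/(1+L/Kd). Pure compounds tested at 6–7 concentrations; crude library compounds at a single 1 μM concentration. Triplicates per concentration, at least three experiments; mean ± SEM.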

| Ki | SMILES |
| --- | --- |
| 53 nM | Cc1ccc(C(=O)OCC2(CO)C/C(=C/c3ccc(C(F)(F)F)cc3)C(=O)O2)cc1 (racemic) |
| 33.3 nM | CC(CC(=O)OCC1(CO)C/C(=C/c2ccccc2C(F)(F)F)C(=O)O1)CC(C)(C)C (racemic) |
| 515 nM | CN(C)c1ccc(/C=C2/CC(CO)(COC(=O)c3ccc(C(F)(F)F)cc3)OC2=O)cc1 (racemic) |
| 39.8 nM | CC(C)(C)C(=O)OCC1(CO)C/C(=C/c2cc(C(F)(F)F)cc(C(F)(F)F)c2)C(=O)O1 (racemic) |
| 8.1 nM | CCCC(CCC)C(=O)OCC1(CO)C/C(=C\c2ccc(F)c(Br)c2)C(=O)O1 (racemic; form 1) |
| 10.9 nM | CC(C)(C)C(=O)OCC1(CO)C/C(=C\c2ccc(F)c(Cl)c2)C(=O)O1 (racemic; form 1) |
| 212 nM | Cc1ccc(C(=O)OCC2(CO)C/C(=C/c3ccc([N+](=O)[O-])cc3)C(=O)O2)cc1 (racemic) |
| 133 nM | O=C1OC(CO)(COC(=O)C(c2ccccc2)c2ccccc2)C/C1=C/c1ccccc1C(F)(F)F (racemic) |
| 123 nM | CCCCC(/C=C1/CC(CO)(COC(=O)C2CCCCC2)OC1=O)CC (racemic) |
| 310 nM | CC(C)C(=O)OCC1(CO)C/C(=C/c2ccccc2C(F)(F)F)C(=O)O1 (racemic; form 1) |
| 466 nM | CCCCC(/C=C1/CC(CO)(COC(=O)c2ccc(N(C)C)cc2)OC1=O)CC (racemic; form 1) |
| 15.5 nM | CCCC(CCC)C(=O)OCC1(CO)C/C(=C/c2cccc(C(F)(F)F)c2)C(=O)O1 (racemic) |
| 48 nM | COc1ccc(/C=C2\CC(CO)(COC(=O)c3ccc(N(C)C)cc3)OC2=O)cc1 (racemic; form 1) |
| 60.6 nM | CC(C)C(=O)OCC1(CO)C/C(=C/c2ccc(F)c(Br)c2)C(=O)O1 (racemic) |
| 98.5 nM | CCCCCC/C=C1/CC(CO)(COC(=O)c2ccccc2)OC1=O (racemic) |
| 30.1 nM | CC(CC(=O)OCC1(CO)C/C(=C/c2cc(C(F)(F)F)cc(C(F)(F)F)c2)C(=O)O1)CC(C)(C)C (racemic) |
| 37 nM | CCCCCC/C=C1/CC(CO)(COC(=O)CCCCCC)OC1=O (racemic) |
| 97.6 nM | O=C1OC(CO)(COC(=O)C(c2ccccc2)c2ccccc2)C/C1=C/c1ccc(OC(F)(F)F)cc1 (racemic) |
| 15.2 nM | CCCCCC/C=C1/CC(CO)(COC(=O)C(CC)CCCC)OC1=O (racemic) |
| 53.9 nM | CCCCC(CC)C(=O)OCC1(CO)C/C(=C/c2ccc(OC)cc2)C(=O)O1 (racemic) |
| 54.5 nM | CC(C)(C)C(=O)OCC1(CO)C/C(=C/c2ccccc2C(F)(F)F)C(=O)O1 (racemic) |

| Ki | SMILES |
| --- | --- |
| 135 nM | Cc1ccccc1C(=O)OCC1(CO)C/C(=C/c2ccccc2)C(=O)O1 (racemic) |
| 58.9 nM | O=C1OC(CO)(COC(=O)C(c2ccccc2)c2ccccc2)C/C1=C/c1ccc(Br)cc1 (racemic) |
| 3.38 nM | CCCC(CCC)C(=O)OCC1(CO)C/C(=C\c2ccc(Cl)c(F)c2)C(=O)O1 (racemic; form 1) |
| 52.4 nM | O=C1OC(CO)(COC(=O)C(c2ccccc2)c2ccccc2)C/C1=C/c1ccc(C(F)(F)F)cc1 (racemic) |
| 13.1 nM | CCCC(CCC)C(=O)OCC1(CO)C/C(=C/c2ccc(Cl)cc2)C(=O)O1 (racemic) |
| 305 nM | CN(C)c1ccc(C(=O)OCC2(CO)C/C(=C/C3CCCCC3)C(=O)O2)cc1 (racemic) |
| 60.2 nM | Cc1cc(C)c(C(=O)OCC2(CO)C/C(=C/c3ccccc3)C(=O)O2)c(C)c1 (racemic) |
| 2.96 nM | CCCC(CCC)C(=O)OCC1(CO)C/C(=C\c2ccc(C(F)(F)F)cc2)C(=O)O1 (racemic; form 1) |
| 138 nM | Cc1ccc(C(=O)OCC2(CO)C/C(=C/c3ccccc3)C(=O)O2)cc1 (racemic) |
| 187 nM | CCCCC(/C=C1/CC(CO)(COC(=O)c2c(C(C)C)cc(C(C)C)cc2C(C)C)OC1=O)CC (racemic) |
| 82.7 nM | CCC(C(=O)OCC1(CO)C/C(=C/c2ccc(OC(F)(F)F)cc2)C(=O)O1)c1ccccc1 (racemic) |
| 438 nM | O=C1OC(CO)(COC(=O)c2ccc([N+](=O)[O-])cc2)C/C1=C/c1ccccc1 (racemic) |
| 156 nM | COc1ccc(/C=C2/CC(CO)(COC(=O)C3CCCCC3)OC2=O)cc1 (racemic) |
| 103 nM | COc1ccc(C(=O)OCC2(CO)C/C(=C\c3ccc(N(C)C)cc3)C(=O)O2)cc1 (racemic; form 1) |
| 36.3 nM | CC(C)(C)C(=O)OCC1(CO)C/C(=C/c2ccc(C(F)(F)F)cc2)C(=O)O1 (racemic) |
| 18.4 nM | CC(CC(=O)OCC1(CO)C/C(=C/c2ccc(C(F)(F)F)cc2)C(=O)O1)CC(C)(C)C (racemic) |
| 13.1 nM | CCCCC(CC)C(=O)OCC1(CO)C/C(=C/c2ccc(C(F)(F)F)cc2)C(=O)O1 (racemic; form 2) |
| 31.9 nM | O=C1OC(CO)(COC(=O)C2CCCCC2)C/C1=C/c1ccc(C(F)(F)F)cc1 (racemic) |
| 110 nM | Cc1ccccc1C(=O)OCC1(CO)C/C(=C/C2CCCCC2)C(=O)O1 (racemic) |
| 232 nM | O=C1OC(CO)(COC(=O)c2ccccc2)C/C1=C/c1ccccc1 (racemic) |
| 119 nM | CC(C)C(=O)OCC1(CO)C/C(=C/c2ccc(F)c(Cl)c2)C(=O)O1 (configuration not stated) |

| Ki | SMILES |
| --- | --- |
| 105 nM | CCCCCC/C=C1/CC(CO)(COC(=O)c2ccc(OC)cc2)OC1=O (racemic) |
| 61.9 nM | O=C1OC(CO)(COC(=O)C(c2ccccc2)c2ccccc2)C/C1=C/c1cccc(C(F)(F)F)c1 (racemic) |
| 52.9 nM | CCC(C(=O)OCC1(CO)C/C(=C/c2cc(C(F)(F)F)cc(C(F)(F)F)c2)C(=O)O1)c1ccccc1 (racemic) |
| 38.3 nM | CC(CC(=O)OCC1(CO)C/C(=C/c2ccc(Cl)c(F)c2)C(=O)O1)CC(C)(C)C (racemic) |
| 64.1 nM | O=C1OC(CO)(COC(=O)c2ccccc2)C/C1=C/c1ccc(C(F)(F)F)cc1 (racemic) |
| 37 nM | CC(C)(C)CC(=O)OCC1(CO)C/C(=C/c2ccc(-c3ccc(C(F)(F)F)cc3)cc2)C(=O)O1 (racemic) |
| 59 nM | CCC(C(=O)OCC1(CO)C/C(=C/c2ccccc2C(F)(F)F)C(=O)O1)c1ccccc1 (racemic) |
| 34.8 nM | CC(C)C(=O)OCC1(CO)C/C(=C/c2ccc(-c3ccc(C(F)(F)F)cc3)cc2)C(=O)O1 (racemic) |
| 173 nM | COc1ccc(/C=C2/CC(CO)(COC(=O)c3ccccc3C)OC2=O)cc1 (racemic) |
| 890 nM | COc1ccc(C(=O)OCC2(CO)C/C(=C\c3ccc(N(C)C)cc3)C(=O)O2)cc1 (racemic; form 2) |
| 174 nM | CC(C)c1cc(C(C)C)c(C(=O)OCC2(CO)C/C(=C/C3CCCCC3)C(=O)O2)c(C(C)C)c1 (racemic) |
| 312 nM | CCCCC(/C=C1/CC(CO)(COC(=O)c2ccccc2)OC1=O)CC (racemic) |
| 35.4 nM | CCCCCCC(=O)OCC1(CO)C/C(=C/c2ccc(C(F)(F)F)cc2)C(=O)O1 (racemic) |
| 49.7 nM | CC(CC(=O)OCC1(CO)C/C(=C/c2ccc(-c3ccc(C(F)(F)F)cc3)cc2)C(=O)O1)CC(C)(C)C (racemic) |
| 376 nM | Cc1ccccc1C(=O)OCC1(CO)C/C(=C/c2ccc(N(C)C)cc2)C(=O)O1 (racemic) |
| 17.3 nM | CCCCC(CC)C(=O)OCC1(CO)C/C(=C/c2cc(C(F)(F)F)cc(C(F)(F)F)c2)C(=O)O1 (racemic) |
| 110 nM | Cc1ccc(C(=O)OCC2(CO)C/C(=C/C3CCCCC3)C(=O)O2)cc1 (racemic) |
| 8 nM | COc1ccc(/C=C2\CC(CO)(COC(=O)c3c(C(C)C)cc(C(C)C)cc3C(C)C)OC2=O)cc1 (racemic; form 1) |
| 28.1 nM | CC(C)(C)C(=O)OCC1(CO)C/C(=C/c2cccc(C(F)(F)F)c2)C(=O)O1 (racemic) |
| 8.5 nM | CCCCC(CC)C(=O)OCC1(CO)C/C(=C/c2ccc(Br)cc2)C(=O)O1 (racemic) |
| 273 nM | CC(C)C(=O)OCC1(CO)C/C(=C/c2ccc(F)cc2)C(=O)O1 (racemic) |

| Ki | SMILES |
| --- | --- |
| 158 nM | CC(C)C(=O)OCC1(CO)C/C(=C/c2ccccc2C(F)(F)F)C(=O)O1 (racemic; form 2) |
| 93.8 nM | CCCCCCC(=O)OCC1(CO)C/C(=C/c2ccc([N+](=O)[O-])cc2)C(=O)O1 (racemic) |
| 12.4 nM | CCCCC(CC)C(=O)OCC1(CO)C/C(=C\c2ccc(Cl)c(F)c2)C(=O)O1 (racemic; form 1) |
| 171 nM | CCCCC(/C=C1/CC(CO)(COC(=O)c2ccc(C)cc2)OC1=O)CC (racemic) |
| 35 nM | CCCCC(CC)C(=O)OCC1(CO)C/C(=C/c2ccccc2)C(=O)O1 (racemic) |
| 16.8 nM | CC(CC(=O)OCC1(CO)C/C(=C/c2ccc(Cl)cc2)C(=O)O1)CC(C)(C)C (racemic) |
| 20.5 nM | CC(C)(C)C(=O)OCC1(CO)C/C(=C\c2ccc(F)c(Cl)c2)C(=O)O1 (racemic; form 2) |
| 33 nM | CCC(C(=O)OCC1(CO)C/C(=C/c2ccc(Br)cc2)C(=O)O1)c1ccccc1 (racemic) |
| 25.1 nM | Cc1cc(C)c(C(=O)OCC2(CO)C/C(=C/c3ccc(C(F)(F)F)cc3)C(=O)O2)c(C)c1 (racemic) |
| 55.7 nM | CCCCCC/C=C1/CC(CO)(COC(=O)c2ccc(C(F)(F)F)cc2)OC1=O (racemic) |
| 54.7 nM | CC(C)C(=O)OCC1(CO)C/C(=C/c2ccc(OC(F)(F)F)cc2)C(=O)O1 (racemic) |
| 1080 nM | CN(C)c1ccc(/C=C2\CC(CO)(COC(=O)c3ccc(N(C)C)cc3)OC2=O)cc1 (racemic; form 2) |
| 134 nM | CCCCC(/C=C1/CC(CO)(COC(=O)c2ccc(N(C)C)cc2)OC1=O)CC (racemic; form 2) |
| 10.7 nM | CCCC(CCC)C(=O)OCC1(CO)C/C(=C/c2ccc(Br)cc2)C(=O)O1 (racemic) |
| 197 nM | COc1ccc(/C=C2\CC(CO)(COC(=O)c3c(C(C)C)cc(C(C)C)cc3C(C)C)OC2=O)cc1 (racemic; form 2) |
| 189 nM | CCCCC(/C=C1/CC(CO)(COC(=O)c2ccccc2C)OC1=O)CC (racemic) |
| 36.7 nM | CC(C)(C)C(=O)OCC1(CO)C/C(=C/c2ccc(Cl)c(F)c2)C(=O)O1 (racemic) |
| 81.8 nM | O=C1OC(CO)(COC(=O)C(c2ccccc2)c2ccccc2)C/C1=C/c1ccc(F)cc1 (racemic) |

| SMILES | Ki |
| --- | --- |
| O=C1OC(CO)(COC(=O)c2ccc([N+](=O)[O-])cc2)C/C1=C\c1ccc([N+](=O)[O-])cc1 (racemic; form 1) | 660 nM |
